Laboratory results reported in ChEMBL document CHEMBL4261628, “1H-pyrrolo[2,3-b]pyridine: A new scaffold for human neutrophil elastase (HNE) inhibitors” (Bioorg Med Chem, 2018).
Calls of active or inactive are those of the source. The rule behind the calls is not given here.

Assays:
[1] = Half life in 0.05 M phosphate buffer of pH 7.3 at 25 degC by spectrophotometric analysis; assay type: physicochemical
[2] = target: T1, Neutrophil elastase (Homo sapiens) (UniProt P08246); assay: Inhibition of human neutrophil elastase at 50 uM using N-methylsuccinyl-Ala-Ala-Pro-Val-7-amino-4-methylcoumarin as substrate measured every 30 secs for 10 mins by fluorescence assay
T1 sequence (whole entry): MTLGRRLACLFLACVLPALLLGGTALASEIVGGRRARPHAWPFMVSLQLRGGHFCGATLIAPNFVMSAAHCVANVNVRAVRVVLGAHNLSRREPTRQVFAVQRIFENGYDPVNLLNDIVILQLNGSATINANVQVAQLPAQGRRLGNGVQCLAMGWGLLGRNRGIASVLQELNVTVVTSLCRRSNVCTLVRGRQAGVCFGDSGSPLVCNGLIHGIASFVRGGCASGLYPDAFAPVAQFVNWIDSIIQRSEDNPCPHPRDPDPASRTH
How it was run: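 HNE (20 mU/mL) in 200 mM Tris-HCl pH 7.5 with 0.01% BSA and 0.05% Tween-20. Compound from 5 mM DMSO stock, 1% DMSO final, tested up to 50 µM. Reaction started with 25 µM final substrate. Fluorescence read at ex 355/em 460 nm, 25 °C. No inhibition at 50 µM is reported as N.A.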

SMILES | half-life [1] | inhibition [2]
Cc1cccc(C(=O)n2cc(-c3nc(C)no3)c3cccnc32)c1 | 2.4 h | 
Cc1cccc(C(=O)n2cc(-c3ccsc3)c3cccnc32)c1 |  | inactive
CCCCC(=O)n1cc(C#N)c2cccnc21 | 1.9 h | 
N#Cc1cn(CC(=O)Nc2ccccc2)c2ncccc12 |  | inactive
Cn1cc(C(=O)Nc2ccccc2)c2cccnc21 |  | inactive
Cc1cccc(C(=O)n2ccc3cccnc32)c1 |  | inactive
Cc1cccc(C(=O)n2cc(C#N)c3cccnc32)c1 | 1.9 h | 
N#Cc1cn(C(=O)C2CC2)c2ncccc12 | 6.8 h | 

More lines, now with the values ahead:

half-life [1] | inhibition [2] | SMILES
2.6 h |  | Cc1ccc(C(=O)n2cc(C#N)c3cccnc32)cc1
4.3 h |  | CCOC(=O)c1cn(C(=O)c2ccc(C)cc2)c2ncccc12
14.4 h |  | CCOC(=O)c1cn(C(=O)C2CC2)c2ncccc12
3.4 h |  | Cc1cccc(C(=O)n2cc(C(=O)Nc3ccccc3)c3cccnc32)c1
 | inactive | CCOC(=O)c1cn(CC(=O)Nc2ccccc2)c2ncccc12
3.5 h |  | CCOC(=O)c1cn(C(=O)c2cccc(C)c2)c2ncccc12
0.4 h |  | Cc1cccc(C(=O)n2cc([N+](=O)[O-])c3cccnc32)c1
